The species entered for data set [1] is Homo sapiens. Kind of data set: Toxicity in malaria patient assessed as vomiting on day 1 after treatment at quartile 1 of compound concentration. In kind it is organism-based. To be noted: in vivo. Summed up: (§1)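 Mothers or guardians were questioned at each follow-up visit about the child's symptoms and drug intake. Children were grouped into quartiles by whole-blood chloroquine concentration 1 day after the end of treatment. Symptom frequency is given as n/N (%), and vomiting duration in days. Trend across quartiles was tested with the nonparametric test for trend.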

The species entered for data set [2] is Homo sapiens. The data set can be described thus: Toxicity in malaria patient assessed as vomiting on day 1 after treatment at quartile 2 of compound concentration. It counts as organism-based. To be noted: in vivo. Summed up: as §1
The species named for data set [3] is Homo sapiens. Kind of data set: Toxicity in malaria patient assessed as vomiting on day 1 after treatment at quartile 3 of compound concentration. It counts as organism-based. To be noted: in vivo. In outline: as §1
For data set [4], the species on record is Homo sapiens. The data set can be described thus: Toxicity in malaria patient assessed as vomiting on day 1 after treatment at quartile 4 of compound concentration. In kind it is organism-based. The following applies: in vivo. In outline:
as §1

The species named for data set [5] is Homo sapiens. Kind of data set: Toxicity in malaria patient assessed as diarrhea on day 1 after treatment at quartile 1 of compound concentration. In kind it is organism-based. The following applies: in vivo. In outline:
as §1

For data set [6], the species on record is Homo sapiens. Kind of data set: Toxicity in malaria patient assessed as diarrhea on day 1 after treatment at quartile 2 of compound concentration. In kind it is organism-based. To be noted: in vivo. Summed up: as §1
For data set [7], the species on record is Homo sapiens. The data set can be described thus: Toxicity in malaria patient assessed as diarrhea on day 1 after treatment at quartile 3 of compound concentration. It counts as organism-based. To be noted: in vivo. Summed up:
as §1

For data set [8], the species on record is Homo sapiens. The data set can be described thus: Toxicity in malaria patient assessed as diarrhea on day 1 after treatment at quartile 4 of compound concentration. It counts as organism-based. To be noted: in vivo. Summed up:
as §1

The species named for data set [9] is Homo sapiens. Kind of data set: Toxicity in malaria patient assessed as duration of vomiting at quartile 1 of compound concentration. In kind it is organism-based. The following applies: in vivo. Summed up:
as §1

For data set [10], the species on record is Homo sapiens. Kind of data set: Toxicity in malaria patient assessed as duration of vomiting at quartile 2 of compound concentration. It counts as organism-based. The following applies: in vivo. Summed up: as §1
For data set [11], the species on record is Homo sapiens. Kind of data set: Toxicity in malaria patient assessed as duration of vomiting at quartile 3 of compound concentration. The following applies: in vivo. In kind it is organism-based. In outline:
as §1

For data set [12], the species on record is Homo sapiens. The data set can be described thus: Toxicity in malaria patient assessed as duration of vomiting at quartile 4 of compound concentration. It counts as organism-based. The following applies: in vivo. Summed up:
as §1

Data set [13] in a line: Plasma protein binding in healthy human. It counts as ADME, cell-free. The following applies: read-out: PPB.
Data set [14] is described as follows: Drug level in malaria patient whole blood on day 4. To be noted: human, read-out: Drug uptake. In kind it is ADME, tissue-based. Summed up:
(§2)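 Observational study of 102 children in Guinea-Bissau given chloroquine unsupervised under routine prescribing, usually split into two to three daily doses of 6.6 mg kg−1. Whole blood was drawn 1, 4 and 14 days after the last reported dose for chloroquine and desethylchloroquine analysis. Values are medians with interquartile range, in nM.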

The nature of data set [15]: Drug level in malaria patient whole blood on day 1. In kind it is ADME, tissue-based. To be noted: human, read-out: Drug uptake. Summed up: as §2
Data set [16] in a line: Drug level in malaria patient whole blood on day 14. In kind it is ADME, tissue-based. To be noted: human, read-out: Drug uptake. In outline:
as §2

Data set [17] is described as follows: Volume of distribution in malaria patient. In kind it is ADME, organism-based. The following applies: human, in vivo.
Data set [18] is described as follows: Drug level in malaria patient whole blood assessed as desethychloroquine level on day 1. The following applies: human, read-out: Drug uptake. It counts as ADME, tissue-based. Summed up:
as §2

Data set [19] is described as follows: Drug level in malaria patient whole blood assessed as desethychloroquine level on day 4. It counts as ADME, tissue-based. The following applies: human, read-out: Drug uptake. Summed up: as §2
Data set [20] is described as follows: Drug level in malaria patient whole blood assessed as desethychloroquine level on day 14. In kind it is ADME, tissue-based. To be noted: human, read-out: Drug uptake. Summed up: as §2

For the compound `CCN(CC)CCCC(C)Nc1ccnc2cc(Cl)ccc12` (stereo not given) [CHLOROQUINE], the Activity in data set [1] stood at 25%; in [2], 24%; in data set [3], 14%; in [4], 8%; in data set [5], 42%; in data set [6], 64%. Further, the figures for the Activity in data set [7] and in data set [8] were 33% and 21%, respectively. In addition, the Time in [9] came out at 1.4 days; in data set [10], 1.1 days; in [11] it was 0.5 days; in data set [12], 0.5 days. Moreover, the fraction unbound in [13] is 0.5. In addition, the concentration in data set [14] came to 626 nM; in data set [15], 894 nM; in data set [16], 204 nM. The Vd (usually a proportionality between amount in the body and measured concentration, not a real space) in [17] is > 100 L/kg.
Consider `CCNCCCC(C)Nc1ccnc2cc(Cl)ccc12` (stereo not given) [DESETHYLCHLOROQUINE], for which the concentration in data set [18] is 638 nM; in [19], 446 nM; in data set [20], 181 nM.

For the origin of these results see ChEMBL document CHEMBL1649116, “Chloroquine is grossly overdosed and overused but well tolerated in Guinea-bissau” (Antimicrob Agents Chemother, 2009).
